Assay results from ChEMBL document CHEMBL3739379, “Anti-Candida activity and cytotoxicity of a large library of new N-substituted-1,3-thiazolidin-4-one derivatives” (Eur J Med Chem, 2016).
In brackets after ≈: the same amount, converted by molar mass.

Assays:
Format in all cases: functional
Staphylococcus aureus = test: Antibacterial activity against Staphylococcus aureus after 18 to 22 hrs by broth microdilution method
Outline: (§1)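 Broth microdilution per NCCLS in Mueller-Hinton II broth; isolates subcultured for purity. Compounds dissolved in DMSO, serial dilutions 256 to 0.5 µg/mL; inoculum 10^5/mL. Controls: organism without compound, medium only. Incubation 18 to 22 h at 35 °C. MIC is the lowest concentration giving complete growth inhibition, read by unaided eye.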

Staphylococcus warneri = test: Antibacterial activity against Staphylococcus warneri after 18 to 22 hrs by broth microdilution method; outline: as §1
Enterococcus faecalis = test: Antibacterial activity against […] faecalis after 18 to 22 hrs by broth microdilution method; outline: as §1
[1] = tested on: Staphylococcus haemolyticus; test: Antibacterial activity against Staphylococcus haemolyticus after 18 to 22 hrs by broth microdilution method; outline: as §1
Escherichia coli = test: Antibacterial activity against Escherichia coli at after 18 to 22 hrs by broth microdilution method; outline: as §1
Proteus mirabilis = test: Antibacterial activity against Proteus mirabilis after 18 to 22 hrs by broth microdilution method; outline: as §1
Enterobacter sp. = test: Antibacterial activity against Enterobacter sp. after 18 to 22 hrs by broth microdilution method; outline: as §1
Klebsiella oxytoca = test: Antibacterial activity against Klebsiella oxytoca after 18 to 22 hrs by broth microdilution method; outline: as §1
Candida albicans = test: Antifungal activity against Candida albicans clinical isolate after 24 hrs by sabouraud dextrose broth based microdilution method
Outline: (§2)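 Clinical isolates identified by conventional methods and subcultured for purity. Broth microdilution per NCCLS in Sabouraud dextrose broth; compounds dissolved in DMSO and serially diluted; inoculum 10^3/mL. Controls: fungi without compound, medium only. Incubated 24 h at 37 °C. MIC is the lowest concentration with complete growth inhibition by unaided eye. Values are geometric means over isolates per species.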

Nakaseomyces glabratus = test: Antifungal activity against Candida glabrata clinical isolate after 24 hrs by sabouraud dextrose broth based microdilution method; outline: as §2
Candida tropicalis = test: Antifungal activity against Candida tropicalis clinical isolate after 24 hrs by sabouraud dextrose broth based microdilution method; outline: as §2
Pichia kudriavzevii = test: Antifungal activity against Candida krusei clinical isolate after 24 hrs by sabouraud dextrose broth based microdilution method; outline: as §2
Candida parapsilosis = test: Antifungal activity against Candida parapsilosis clinical isolate after 24 hrs by sabouraud dextrose broth based microdilution method; conditions: Lodderomyces parapsilosis; outline: as §2
[Candida] sake = Antifungal activity against Candida sake clinical isolate after 24 hrs by sabouraud dextrose broth based microdilution method; conditions: Fermentozyma sake; outline: as §2

| MIC (Staphylococcus aureus) [µg/mL] | MIC (Staphylococcus warneri) [µg/mL] | MIC (Enterococcus faecalis) [µg/mL] | MIC (Escherichia coli) [µg/mL] | MIC (Proteus mirabilis) [µg/mL] | MIC (Enterobacter sp.) [µg/mL] | MIC (Klebsiella oxytoca) [µg/mL] | MIC (Candida albicans) [µg/mL] | MIC (Nakaseomyces glabratus) [µg/mL] | MIC (Candida tropicalis) [µg/mL] | MIC (Pichia kudriavzevii) [µg/mL] | MIC (Candida parapsilosis) [µg/mL] | MIC ([Candida] sake) [µg/mL] | Structure (SMILES) | MIC [1] [µg/mL] |
| --- | --- | --- | --- | --- | --- | --- | --- | --- | --- | --- | --- | --- | --- | --- |
| > 256 | > 256 | > 256 | > 256 | > 256 | > 256 | > 256 | 8 (≈ 21.9 µM) | 16 (≈ 43.8 µM) | 8 (≈ 21.9 µM) | 4 (≈ 10.9 µM) | 4 (≈ 10.9 µM) | 4 (≈ 10.9 µM) | O=C1CS/C(=N\N=C2CCCCCC2)N1Cc1cccc2ccccc12 | > 256 |
| > 256 | > 256 | > 256 | > 256 | > 256 | > 256 | > 256 | 2 (≈ 5.44 µM) | 8 (≈ 21.8 µM) | 2 (≈ 5.44 µM) | 16 (≈ 43.5 µM) | 16 (≈ 43.5 µM) | 2 (≈ 5.44 µM) | CCCC/C(CC)=N/N=C1\SCC(=O)N1Cc1cccc2ccccc12 | > 256 |
| > 256 | > 256 | > 256 | > 256 | > 256 | > 256 | > 256 | 16 (≈ 43.2 µM) | 32 (≈ 86.4 µM) | 4 (≈ 10.8 µM) | 2 (≈ 5.4 µM) | 8 (≈ 21.6 µM) | 8 (≈ 21.6 µM) | CC1CCC/C1=N\N=C1/SCC(=O)N1CN1C(=O)c2ccccc2C1=O (centres undefined) | > 256 |
| > 256 | > 256 | > 256 | > 256 | > 256 | > 256 | > 256 | 2 (≈ 5.24 µM) | 2 (≈ 5.24 µM) | 8 (≈ 21 µM) | 8 (≈ 21 µM) | 16 (≈ 41.9 µM) | 16 (≈ 41.9 µM) | CCCCCC/C(C)=N/N=C1\SCC(=O)N1Cc1cccc2ccccc12 | > 256 |
| > 256 | > 256 | > 256 | > 256 | > 256 | > 256 | > 256 | 2 (≈ 4.99 µM) | 16 (≈ 39.9 µM) | 16 (≈ 39.9 µM) | 8 (≈ 20 µM) | 16 (≈ 39.9 µM) | 16 (≈ 39.9 µM) | CCCCCC/C(C)=N/N=C1\SCC(=O)N1CN1C(=O)c2ccccc2C1=O | > 256 |
| > 256 | > 256 | > 256 | > 256 | > 256 | > 256 | > 256 | 4 (≈ 10.3 µM) | 16 (≈ 41.4 µM) | 2 (≈ 5.17 µM) | 32 (≈ 82.8 µM) | 8 (≈ 20.7 µM) | 2 (≈ 5.17 µM) | CCCC/C(CC)=N/N=C1\SCC(=O)N1CN1C(=O)c2ccccc2C1=O | > 256 |
| > 256 | > 256 | > 256 | > 256 | > 256 | > 256 | > 256 | 2 (≈ 5.93 µM) | 16 (≈ 47.4 µM) | 8 (≈ 23.7 µM) | 16 (≈ 47.4 µM) | 128 (≈ 379 µM) | 256 (≈ 759 µM) | O=C1CS/C(=N\N=C2CCCC2)N1Cc1cccc2ccccc12 | > 256 |
| > 256 | > 256 | > 256 | > 256 | > 256 | > 256 | > 256 | 2 (≈ 5.69 µM) | 16 (≈ 45.5 µM) | 128 (≈ 364 µM) | 256 (≈ 728 µM) | 64 (≈ 182 µM) | 256 (≈ 728 µM) | CC1CC/C(=N\N=C2/SCC(=O)N2Cc2cccc3ccccc23)C1 (centres undefined) | > 256 |
| > 256 | > 256 | > 256 | > 256 | > 256 | > 256 | > 256 | 2 (≈ 6.15 µM) | 2 (≈ 6.15 µM) | 128 (≈ 393 µM) | 2 (≈ 6.15 µM) | 2 (≈ 6.15 µM) | 2 (≈ 6.15 µM) | CC/C(C)=N/N=C1\SCC(=O)N1Cc1cccc2ccccc12 | > 256 |
| > 256 | > 256 | > 256 | > 256 | > 256 | > 256 | > 256 | 2 (≈ 5.47 µM) | 16 (≈ 43.8 µM) | 128 (≈ 350 µM) | 8 (≈ 21.9 µM) | 8 (≈ 21.9 µM) | 4 (≈ 10.9 µM) | CC1CCC(=N/N=C2\SCC(=O)N2Cc2cccc3ccccc23)CC1 (centres undefined) | > 256 |
| > 256 | > 256 | > 256 | > 256 | > 256 | > 256 | > 256 | 4 (≈ 10.9 µM) | 8 (≈ 21.9 µM) | 4 (≈ 10.9 µM) | 16 (≈ 43.8 µM) | 16 (≈ 43.8 µM) | 2 (≈ 5.47 µM) | CC1CCCC/C1=N\N=C1/SCC(=O)N1Cc1cccc2ccccc12 (centres undefined) | > 256 |
